Test results: ChEMBL document CHEMBL1123323, “Isolation, synthesis, and antitumor evaluation of spirohydantoin aziridine, a mutagenic metabolite of spirohydantoin mustard” (J Med Chem, 1986)
Several values for one entry are separate records, joined by “and”; a condition that tells them apart may be missing. Identical values can stand only once.

Key:
[1] = system: P388; assay: Percent increase in life span of treated (10 mg/kg, qd 1-9 days) mice as compared to the untreated leukemia controls; Expressed as therapeutic response; format: functional, Mus musculus
Method in brief: (§1)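 Female CDF1 mice given 1×10^6 P388 leukemia cells intraperitoneally. Drug in reagent-grade Me₂SO, dosed by average body weight in 0.1 mL. Life-span increase is from median day of death versus untreated leukemic controls. Tumor cell kill and log change (net change in viable tumor stem cells, end versus start of treatment) use a historical doubling time of 0.44 day.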

[2] = system: P388; assay: Percent increase in life span of treated (15 mg/kg, day 1 only) mice as compared to the untreated leukemia controls; Expressed as therapeutic response; format: functional, Mus musculus; method in brief: as §1
[3] = system: P388; assay: Percent increase in life span of treated (20 mg/kg, qd 1-9 days) mice as compared to the untreated leukemia controls; Expressed as therapeutic response; format: functional, Mus musculus; method in brief: as §1
[4] = system: P388; assay: Percent increase in life span of treated (5 mg/kg, day 1 only) mice as compared to the untreated leukemia controls; Expressed as therapeutic response; format: functional, Mus musculus; method in brief: as §1
[5] = system: P388; assay: Percent increase in life span of treated (5 mg/kg, qd 1-9 days) mice as compared to the untreated leukemia controls; Expressed as therapeutic response; format: functional, Mus musculus; method in brief: as §1
[6] = system: P388; assay: Approximate log change after administration (10 mg/kg, day 1 only) in normal mice; Expressed as therapeutic response; format: functional, Mus musculus; method in brief: as §1
[7] = system: P388; assay: Percent of deaths after administration (5 mg/kg, day 1 only) in leukemic mice; format: functional, Mus musculus; method in brief: as §1
[8] = system: P388; assay: Percent of deaths after administration (5 mg/kg, qd 1-9 days) in leukemic mice; format: functional, Mus musculus; method in brief: as §1
[9] = system: P388; assay: Approximate log change after administration (5 mg/kg, day 1 only) in normal mice; Expressed as therapeutic response; format: functional, Mus musculus; method in brief: as §1
[10] = system: P388; assay: (§2) Approximate number of tumor cells alive after administration (10 mg/kg, day 1 only) in normal mice; Expressed as therapeutic response; format: functional, Mus musculus; method in brief: as §1
[11] = system: P388; assay: Approximate number of tumor cells alive after administration (5 mg/kg, day 1 only) in normal mice; Expressed as therapeutic response; format: functional, Mus musculus; method in brief: as §1
[12] = system: P388; assay: Percent of deaths after administration (10 mg/kg, day 1 only) in normal mice; format: functional, Mus musculus
Method in brief: (§3)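 Non-tumored mice treated concurrently as drug toxicity controls. Drug in reagent-grade Me₂SO, dosed by average body weight in 0.1 mL. Deaths scored.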

[13] = system: P388; assay: Percent of deaths after administration (10 mg/kg, qd 1-9 days) in leukemic mice; format: functional, Mus musculus; method in brief: as §1
[14] = system: P388; assay: Percent of deaths after administration (15 mg/kg, day 1 only) in leukemic mice; format: functional, Mus musculus; method in brief: as §1
[15] = system: P388; assay: Percent of deaths after administration (15 mg/kg, day 1 only) in normal mice; format: functional, Mus musculus; method in brief: as §3
[16] = system: P388; assay: Percent of deaths after administration (20 mg/kg, qd 1-9 days) in leukemic mice; format: functional, Mus musculus; method in brief: as §1
[17] = Approximate number of tumor cells alive after administration (10 mg/kg, qd 1-9 days) in normal mice; Expressed as therapeutic response; format: ADME, organism-based; settings: mouse, in vivo; method in brief: as §1
[18] = Approximate number of tumor cells alive after administration (15 mg/kg, day 1 only) in normal mice; Expressed as therapeutic response; format: ADME, organism-based; settings: mouse, in vivo; method in brief: as §1
[19] = Approximate number of tumor cells alive after administration (20 mg/kg, qd 1-9 days) in normal mice; Expressed as therapeutic response; format: ADME, organism-based; settings: mouse, in vivo; method in brief: as §1
[20] = Approximate number of tumor cells alive after administration (5 mg/kg, qd 1-9 days) in normal mice; Expressed as therapeutic response; format: ADME, organism-based; settings: mouse, in vivo; method in brief: as §1
[21] = as §2; format: ADME, organism-based; settings: mouse, in vivo; method in brief: as §1
[22] = system: P388; assay: Percent increase in life span of treated (10 mg/kg, day 1 only) mice as compared to the untreated leukemia controls; Expressed as therapeutic response; format: functional, Mus musculus; method in brief: as §1
[23] = system: P388; assay: Percent increase in life span of treated (20 mg/kg, day 1 only) mice as compared to the untreated leukemia controls; Expressed as therapeutic response; format: functional, Mus musculus; method in brief: as §1
[24] = system: P388; assay: Percent increase in life span of treated (30 mg/kg, day 1 only) mice as compared to the untreated leukemia controls; Expressed as therapeutic response; format: functional, Mus musculus; method in brief: as §1
[25] = system: P388; assay: Percent increase in life span of treated (60 mg/kg, day 1 only) mice as compared to the untreated leukemia controls; Expressed as therapeutic response; format: functional, Mus musculus; method in brief: as §1
[26] = system: P388; assay: Percent of deaths after administration (20 mg/kg, qd 1-9 days) in normal mice; format: functional, Mus musculus; method in brief: as §3
[27] = system: P388; assay: Percent of deaths after administration (30 mg/kg, day 1 only) in leukemic mice; format: functional, Mus musculus; method in brief: as §1
[28] = system: P388; assay: Percent of deaths after administration (30 mg/kg, day 1 only) in normal mice; format: functional, Mus musculus; method in brief: as §3
[29] = system: P388; assay: Percent of deaths after administration (45 mg/kg, day 1 only) in leukemic mice; format: functional, Mus musculus; method in brief: as §1
[30] = system: P388; assay: Percent of deaths after administration (60 mg/kg, day 1 only) in leukemic mice; format: functional, Mus musculus; method in brief: as §1
[31] = system: P388; assay: Percent of deaths after administration (60 mg/kg, day 1 only) in normal mice; format: functional, Mus musculus; method in brief: as §3
[32] = system: P388; assay: Approximate log change after administration (20 mg/kg, day 1 only) in normal mice; Expressed as therapeutic response; format: functional, Mus musculus
Method in brief: (§4)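 Female CDF1 mice were implanted intraperitoneally with 1×10^6 P388 leukemia cells. Drug was prepared in reagent-grade Me₂SO according to average body weight, with each dose in 0.1 mL. Concurrent drug toxicity controls were run. Tumor cell kill was calculated from median day of death using a historical doubling time of 0.44 day. Log change is the net change in viable tumor stem cells from the start to the end of treatment.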

[33] = system: P388; assay: Approximate log change after administration (30 mg/kg, day 1 only) in normal mice; Expressed as therapeutic response; format: functional, Mus musculus; method in brief: as §4
[34] = system: P388; assay: Approximate number of tumor cells alive after administration (20 mg/kg, day 1 only) in normal mice; Expressed as therapeutic response; format: functional, Mus musculus; method in brief: as §1
[35] = system: P388; assay: Approximate number of tumor cells alive after administration (30 mg/kg, day 1 only) in normal mice; Expressed as therapeutic response; format: functional, Mus musculus; method in brief: as §1
[36] = system: P388; assay: Percent of deaths after administration (10 mg/kg, day 1 only) in leukemic mice; format: functional, Mus musculus; method in brief: as §1
[37] = system: P388; assay: Percent of deaths after administration (20 mg/kg, day 1 only) in leukemic mice; format: functional, Mus musculus
[38] = system: P388; assay: Percent of deaths after administration (20 mg/kg, day 1 only) in normal mice; format: functional, Mus musculus; method in brief: as §3
[39] = system: Salmonella typhimurium; assay: Mutagenic activity against Salmonella Typhimurium TA1535 (SHM equiv/plate 1 ug); Expressed as difference between the observed number of revertants and the average number of spontaneous revertants (Expt 2); format: functional, Salmonella enterica subsp. enterica serovar Typhimurium
Method in brief: (§5)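 Salmonella typhimurium TA1535 plate incorporation assay without S9 activation. TLC-isolated metabolite and synthetic aziridine dosed as SHM equivalents per plate. Score is revertants minus mean spontaneous revertants, from two separate experiments.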

[40] = system: Salmonella typhimurium; assay: Mutagenic activity against Salmonella Typhimurium TA1535 (SHM equiv/plate 10 ug); Expressed as difference between the observed number of revertants and the average number of spontaneous revertants (Expt 1); format: functional, Salmonella enterica subsp. enterica serovar Typhimurium; method in brief: as §5
[41] = system: Salmonella typhimurium; assay: Mutagenic activity against Salmonella Typhimurium TA1535 (SHM equiv/plate 10 ug); Expressed as difference between the observed number of revertants and the average number of spontaneous revertants (Expt 2); format: functional, Salmonella enterica subsp. enterica serovar Typhimurium; method in brief: as §5
[42] = system: Salmonella typhimurium; assay: Mutagenic activity against Salmonella Typhimurium TA1535 (SHM equiv/plate 100 ug); Expressed as difference between the observed number of revertants and the average number of spontaneous revertants (Expt 2); format: functional, Salmonella enterica subsp. enterica serovar Typhimurium; method in brief: as §5
[43] = Approximate number of tumor cells alive after administration (45 mg/kg, day 1 only) in normal mice; Expressed as therapeutic response; format: ADME, organism-based; settings: mouse, in vivo; method in brief: as §1
[44] = Approximate number of tumor cells alive after administration (60 mg/kg, day 1 only) in normal mice; Expressed as therapeutic response; format: ADME, organism-based; settings: mouse, in vivo; method in brief: as §1
[45] = system: Salmonella typhimurium; assay: Mutagenic activity against Salmonella Typhimurium TA1535 (SHM equiv/plate 1 ug); Expressed as difference between the observed number of revertants and the average number of spontaneous revertants (Expt 1); format: functional, Salmonella enterica subsp. enterica serovar Typhimurium; method in brief: as §5

O=C1NC2(CCCCC2)C(=O)N1CCN(CCCl)CCCl [SPIROMUSTINE]
ILS [1]: -50% | ILS [2]: 35% | ILS [3]: -60% | ILS [4]: 30% | ILS [5]: -45% | Log change [6]: -2.7 | Activity [7]: 10% | Activity [8]: 100% | Log change [9]: -2.1 | Activity [10]: 8900 | Activity [11]: 43000 | Activity [12]: 33% | Activity [13]: 100% | Activity [14]: 40% | Activity [15]: 50% | Activity [16]: 100% | Activity [17]: Toxic | Activity [18]: Toxic | Activity [19]: Toxic | Activity [20]: Toxic | Activity [21]: Toxic

O=C1NC2(CCCCC2)C(=O)N1CCN1CC1
ILS [22]: 0% | ILS [1]: -40% | ILS [23]: 0% | ILS [3]: -25% | ILS [24]: 0% | ILS [5]: -5% | ILS [25]: -30% | Activity [26]: 0% | Activity [27]: 16% and 0% | Activity [28]: 0% | Activity [29]: 33% | Activity [8]: 83% | Activity [30]: 50% | Activity [31]: 0% | Log change [32]: 0 | Log change [33]: 0 | Activity [10]: 4800000 | Activity [34]: 4800000 | Activity [35]: 4800000 | Activity [36]: 0% | Activity [13]: 0% | Activity [37]: 0% | Activity [38]: 0% | Activity [16]: 83% | Activity [39]: 21 | Activity [40]: 227 | Activity [41]: 238 | Activity [42]: 2000% | Activity [17]: Toxic | Activity [19]: Toxic | Activity [43]: Toxic | Activity [20]: Toxic | Activity [44]: Toxic | Activity [45]: 15
